Experimental data: ChEMBL document CHEMBL1149318, “(Z)- and (E)-[2-Fluoro-2-(hydroxymethyl)cyclopropylidene]methylpurines and -pyrimidines, a new class of methylenecyclopropane analogues of nucleosides: synthesis and antiviral activity” (J Med Chem, 2004)
pEC50: −log10 of the molar value.

Experiments:
Human gammaherpesvirus 4 [1] = assay: Inhibition of EBV replication in H1 cells by DNA hybridization assay; type: functional, organism-based; details: human gammaherpesvirus 4, H1
Summary of the method: (§1)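 EBV DNA hybridization assay in Daudi or H-1 cells; EC50 derived from viral DNA signal. Cytotoxicity for these EBV assays measured in CEM cells.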

[2] = Inhibition of HSV2 in Vero cells by plaque reduction assay; type: cell-based; details: Chlorocebus sabaeus
Summary of the method: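 Plaque reduction assay in Vero cells with HSV-1 or HSV-2.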

[3] = Cytotoxicity against Vero cells; type: cell-based; details: chlorocebus sabaeus
Hepatitis B virus = assay: Inhibition of HBV replication in 2.2.15 cells by DNA hybridization assay; type: functional, organism-based; details: HepG2 2.2.15
Summary of the method: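 HBV in 2.2.15 cells; viral DNA quantified by DNA hybridization to give EC50.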

Human alphaherpesvirus 1 [4] = assay: Inhibition of HSV1 in HFF cells by CPE assay; type: functional, organism-based; details: Human alphaherpesvirus 1, HFF
Summary of the method: (§2)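 Cytopathic effect inhibition assay in HFF culture (HCMV AD169; HSV-1 and HSV-2). Cytotoxicity by neutral red uptake.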

Human alphaherpesvirus 2 = assay: Inhibition of HSV2 in HFF cells by CPE assay; type: functional, organism-based; details: Human alphaherpesvirus 2, HFF; summary of the method: as §2
Human betaherpesvirus 5 [5] = assay: Inhibition of HCMV Towne replication in HFF cells by plaque reduction assay; type: functional, organism-based; details: Human betaherpesvirus 5, Towne
Summary of the method: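 Plaque reduction assay in HFF culture with HCMV Towne strain; cytotoxicity by neutral red uptake.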

[6] = Cytotoxicity against MT2 cells; type: cell-based; details: human
Summary of the method: (§3)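 Uninfected MT-2 (2 × 10^3 cells) or MT-4 (3 × 10^4 cells) cultured with analogues. Viability read by MTT assay after day 7 (MT-2) or day 5 (MT-4). Run in duplicate.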

Human gammaherpesvirus 4 [7] = assay: Inhibition of EBV replication in Daudi cells by VCA ELISA; type: functional, organism-based; details: human gammaherpesvirus 4, Daudi
Summary of the method: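 Viral capsid antigen (VCA) ELISA in Daudi cells; EC50 from capsid antigen signal. Cytotoxicity measured in CEM cells.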

[8] = Cytotoxicity against HFF cells by neutral red uptake assay; type: cell-based; details: human
Summary of the method: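 Human foreskin fibroblast (HFF) cultures, as used for the HCMV assays, exposed to analogues. Cytotoxicity read by neutral red uptake.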

[9] = Cytotoxicity against HFF cells; type: cell-based; details: human
[10] = system: Human immunodeficiency virus 1; assay: Inhibition of HIV1 LAI replication in MT2 by CPE assay; type: functional, organism-based; details: Human immunodeficiency virus 1, LAI
Summary of the method: (§4)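 HIV-1 LAI, 100 TCID50, used to infect MT-2 (2 × 10^3) or MT-4 (3 × 10^4) cells, which are then cultured with test analogue. EC50 read by MTT assay on day 7 (MT-2) or day 5 (MT-4). Assays run in duplicate.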

Human alphaherpesvirus 1 [11] = assay: Inhibition of HSV1 replication in BSC1 cells by ELISA; type: functional, organism-based; details: Human alphaherpesvirus 1, BSC-1
Summary of the method: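 HSV-1 in BSC-1 cells, read by ELISA; cytotoxicity determined in KB cells.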

Human alphaherpesvirus 1 [12] = assay: Inhibition of HSV1 in Vero cells by plaque reduction assay; details: Human alphaherpesvirus 1, Vero
CCRF-CEM = assay: Cytotoxicity against CEM cells; type: functional; details: Homo sapiens
[13] = Cytotoxicity against Daudi cells; type: cell-based; details: human
Human betaherpesvirus 5 [14] = assay: Inhibition of HCMV AD169 replication in HFF cells by CPE inhibition assay; type: functional, organism-based; details: Human betaherpesvirus 5, AD169, HFF; summary of the method: as §2
[15] = Cytotoxicity against HFF cells by visual cytotoxicity; type: cell-based; details: human
Summary of the method: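 HFF cultures exposed to analogues. Cytotoxicity scored visually.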

Human alphaherpesvirus 3 = assay: Inhibition of VZV replication in HFF cells by CPE assay; type: functional, organism-based; details: Human alphaherpesvirus 3, HFF
Human gammaherpesvirus 4 [16] = assay: Inhibition of EBV replication in Daudi cells by DNA hybridization assay; type: functional, organism-based; details: human gammaherpesvirus 4, Daudi; summary of the method: as §1
[17] = system: Human immunodeficiency virus 1; assay: Inhibition of HIV1 LAI replication in MT4 by CPE assay; type: functional, organism-based; details: Human immunodeficiency virus 1, LAI; summary of the method: as §4
[18] = Cytotoxicity against MT4 cells; type: cell-based; details: human; summary of the method: as §3
Murid betaherpesvirus 1 = assay: Inhibition of MCMV replication in MFF cells by plaque reduction assay; type: functional, organism-based; details: Murid betaherpesvirus 1, MFF
Summary of the method: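 MCMV in MEF cells by plaque reduction.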

[19] = Cytotoxicity against MFF cells; type: cell-based; details: mouse

SMILES	pEC50 (Human gammaherpesvirus 4 [1])	pEC50 [2]	CC50 [3]	pEC50 (Hepatitis B virus)	pEC50 (Human alphaherpesvirus 1 [4])	pEC50 (Human alphaherpesvirus 2)	pEC50 (Human betaherpesvirus 5 [5])	CC50 [6]	pEC50 (Human gammaherpesvirus 4 [7])	CC50 [8]	CC50 [9]	pEC50 [10]	pEC50 (Human alphaherpesvirus 1 [11])	pEC50 (Human alphaherpesvirus 1 [12])	CC50 (CCRF-CEM)	CC50 [13]	pEC50 (Human betaherpesvirus 5 [14])	CC50 [15]	pEC50 (Human alphaherpesvirus 3)	pEC50 (Human gammaherpesvirus 4 [16])	further results
Nc1nc2c(ncn2/C=C2\CC2(F)CO)c(=O)[nH]1 (stereo unspecified)	< 4.70	< 4.30	> 100 µM	< 4.70	< 4.10	< 4.10	< 4.00	> 100 µM	> 6.49	> 398 µM	> 400 µM	< 4.00	4.05	< 4.30	> 100 µM	> 199 µM	< 4.10	> 100 µM	< 4.10		
Nc1ccn(/C=C2/CC2(F)CO)c(=O)n1 (stereo unspecified)	< 4.70	< 4.30	> 100 µM	< 4.70	< 4.10	< 4.10	< 4.00	> 100 µM	> 6.42	> 474 µM	> 400 µM	< 4.00	< 4.00	< 4.30	> 100 µM	> 237 µM	< 3.32	> 100 µM	6.21	4.55	
Nc1ccn(/C=C2\CC2(F)CO)c(=O)n1 (stereo unspecified)	< 4.70	< 4.30	> 100 µM	< 4.70	< 4.10	< 4.10	< 4.00	> 100 µM	6.12	> 474 µM	> 400 µM	< 4.00	< 4.00	< 4.30	> 100 µM	> 237 µM	< 3.32	> 100 µM	4.83	4.02	
Nc1ncnc2c1ncn2/C=C1/CC1(F)CO (stereo unspecified)	4.86	< 4.30	> 100 µM	< 4.70	< 4.10	< 4.10	5.44	> 100 µM	5.84	> 425 µM	> 400 µM	4.92	< 4.00	< 4.30	> 100 µM	> 213 µM	5.22	> 100 µM	4.85		pEC50 [17]: 4.66; CC50 [18]: > 100 µM; pEC50 (Murid betaherpesvirus 1): 4.16; CC50 [19]: > 425 µM
Nc1ncnc2c1ncn2/C=C1\CC1(F)CO (stereo unspecified)		< 4.30	> 100 µM	4.82	< 4.10	< 4.10	4.70	> 100 µM		> 417 µM	> 400 µM	5.64	4.52	< 4.30	> 100 µM	> 209 µM	< 4.78	> 100 µM	< 4.08		pEC50 [17]: 5.12; CC50 [18]: > 100 µM
Cc1cn(/C=C2/CC2(F)CO)c(=O)[nH]c1=O (stereo unspecified)	5.60	< 4.30	> 100 µM	< 4.70	< 4.10	< 4.10	< 4.00	> 100 µM	4.29	> 442 µM	> 400 µM	< 4.00	5.60	< 4.30	> 100 µM	> 221 µM	< 3.35	> 100 µM	6.21	5.36	
Nc1nc2c(ncn2/C=C2/CC2(F)CO)c(=O)[nH]1 (stereo unspecified)	< 4.70	< 4.30	> 100 µM	< 4.70	< 4.10	< 4.10	< 4.00	> 100 µM	5.32	> 398 µM	> 400 µM	< 4.00	< 4.00	< 4.30	> 100 µM	> 199 µM	< 4.10	> 100 µM	< 4.10		
Cc1cn(/C=C2\CC2(F)CO)c(=O)[nH]c1=O (stereo unspecified)	< 4.70	< 4.30	> 100 µM	< 4.70	< 4.10	< 4.10	< 4.00	> 100 µM	< 3.66	> 442 µM	> 400 µM	< 4.00	4.40	< 4.30	> 100 µM	> 221 µM	< 3.35	> 100 µM	< 3.35		
Nc1nc2c(ncn2COCCO)c(=O)[nH]1 [ACYCLOVIR]											> 444 µM		5.00			> 222 µM				5.28	
Nc1nc2c(ncn2COC(CO)CO)c(=O)[nH]1 [GANCICLOVIR]							5.68			> 392 µM				< 4.30			5.66	> 100 µM			
Nc1ccn([C@@H]2CS[C@H](CO)O2)c(=O)n1 [LAMIVUDINE]															> 100 µM						
Cc1cn([C@H]2C[C@H](N=[N+]=[N-])[C@@H](CO)O2)c(=O)[nH]c1=O [ZIDOVUDINE]								> 10 µM				7.70									
